Results pooled from the literature.
Each line is one published result; the experiments were not run side by side.
Target: Serine/threonine-protein kinase TNNI3K (TNNI3K, Homo sapiens, UniProt Q59H18)
Sequence (Q59H18 1-835, as in one of the studies): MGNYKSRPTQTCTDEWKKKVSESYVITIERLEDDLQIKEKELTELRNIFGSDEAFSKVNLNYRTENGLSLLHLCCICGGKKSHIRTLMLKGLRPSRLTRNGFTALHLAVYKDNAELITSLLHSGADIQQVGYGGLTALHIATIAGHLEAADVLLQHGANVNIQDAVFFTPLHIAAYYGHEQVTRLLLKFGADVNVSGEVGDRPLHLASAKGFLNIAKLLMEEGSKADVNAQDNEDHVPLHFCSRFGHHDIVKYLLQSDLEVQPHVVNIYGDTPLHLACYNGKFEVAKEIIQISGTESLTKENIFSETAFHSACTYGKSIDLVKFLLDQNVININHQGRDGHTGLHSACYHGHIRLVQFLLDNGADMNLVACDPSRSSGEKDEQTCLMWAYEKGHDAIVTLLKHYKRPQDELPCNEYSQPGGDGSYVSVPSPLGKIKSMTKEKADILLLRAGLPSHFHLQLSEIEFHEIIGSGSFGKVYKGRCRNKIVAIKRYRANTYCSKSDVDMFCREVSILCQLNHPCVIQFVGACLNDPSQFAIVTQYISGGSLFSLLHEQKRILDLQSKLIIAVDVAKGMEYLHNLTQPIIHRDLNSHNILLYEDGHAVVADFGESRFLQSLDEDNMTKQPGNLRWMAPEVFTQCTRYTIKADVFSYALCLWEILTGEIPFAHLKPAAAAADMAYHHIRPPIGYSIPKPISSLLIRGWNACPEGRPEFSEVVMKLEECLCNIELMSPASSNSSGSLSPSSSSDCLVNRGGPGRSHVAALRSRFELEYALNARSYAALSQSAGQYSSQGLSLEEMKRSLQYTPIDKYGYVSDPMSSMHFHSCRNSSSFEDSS

O=C(NCC1CCOCC1)c1n[nH]cc1NC(=O)c1c(F)cccc1F — remaining binding (binding, competition with immobilised ligand; 1 µM): 100%
CN(CCCC(F)(F)F)c1nccc(-c2cnn3ncccc23)n1 — remaining binding (binding; 1 µM): 100%
c1cncc(-c2cccc(Nc3nccc(NC4CCCCC4)n3)c2)c1 — remaining binding (binding, competition with immobilised ligand; 10 µM): 95%
O=C(NCCCN1CCOCC1)c1ccc(Nc2nccc(-c3cc4ccccc4s3)n2)cc1 — remaining binding (binding, competition with immobilised ligand; 1 µM): 70%
c1cnn2ncc(-c3ccnc(N4CCC45COC5)n3)c2c1 — remaining binding (binding; 1 µM): 100%
C=CC(=O)N1CCC(C(=O)NCC(=O)N2CCN(c3nc(-c4cnc(N)nc4C(F)F)nc(N4CCOCC4)n3)CC2)CC1 — remaining binding (binding, competition with immobilised ligand; 1 µM): 100%
CS(=O)(=O)N1CCCC(NC(=O)[C@H](CCC2CCCCC2)NC(=O)c2ccc(CNc3ncnc4c3nnn4-c3ccccc3)cc2)C1 (stereo partly shown) — remaining binding (cell-free assay, competition with immobilised ligand; 0.1 µM): 63%
F[C@@H]1CCN(c2nccc(-c3cnn4ncccc34)n2)C1 — remaining binding (binding; 1 µM): 100%
COc1ncc2cc3ccccc3nc2c1C#N — remaining binding (cell-free assay, competition with immobilised ligand; 5 µM): 100%
N[C@H]1CCN(c2nccc(-c3cnn4ncccc34)n2)C1 — remaining binding (binding; 1 µM): 100%
CCCCN(CCCC)C(=O)CN1C[C@H](c2cc(OC)c3c(c2)OCO3)[C@@H](C(=O)O)[C@@H]1CC(C)(C)CCC — remaining binding (cell-free assay, competition with immobilised ligand; 1 µM): 100%
O=C(c1ccc(Nc2ncc(Cl)c(-c3cc4ccccc4s3)n2)cc1)N1CCC(N2CCCC2)CC1 — remaining binding (binding, competition with immobilised ligand; 1 µM): 50%
Cc1nc(C2CCN(C(=O)c3ccc(OC(F)(F)F)cc3N)CC2)c2ncc(N3CCN(C)CC3)cc2n1 — remaining binding (cell-free assay, competition with immobilised ligand; 1 µM): 100%
CNC(=O)[C@@H]1CC[C@@H](n2c(-c3ccc4cnccc4c3)nc3ccc(C(=O)NCc4cccc(C(N)=O)c4)cc32)C1 — remaining binding (binding, competition with immobilised ligand; 1 µM): 100%
Cn1nc(C(F)(F)F)cc1-c1cnc(N2CCc3cc(S(=O)(=O)Nc4c(F)cc(Cl)cc4F)cc(N4CCCC4=O)c32)nc1 — remaining binding (cell-free assay, competition with immobilised ligand; 1 µM): 65%
O=C(c1ccc(Nc2nccc(-c3cc4ccccc4s3)n2)cc1)N1CCC(N2CCCC2)CC1 — remaining binding (binding, competition with immobilised ligand; 1 µM): 71%
Nc1cnc(N2CCc3cc(S(=O)(=O)Nc4c(F)cc(Cl)cc4F)cc(N4CCCC4=O)c32)nc1 — remaining binding (binding, competition with immobilised ligand; 1 µM): 49%
COc1cnc(Nc2cccc(S(N)(=O)=O)c2)nc1N1CCN(c2ccccc2)C(=O)C1 — remaining binding (binding, competition with immobilised ligand; 1 µM): 86%
C[C@@H]1CCN(c2nccc(-c3cnn4ncccc34)n2)C1 — remaining binding (binding; 1 µM): 100%
CS(=O)(=O)c1cc(C2(NC(=O)c3cncc4c3cnn4-c3ccc(F)cc3)CC2)ccn1 — remaining binding (cell-free assay, competition with immobilised ligand; 1 µM): 64%
CN(c1nccc(-c2cnn3ncccc23)n1)C1CC1 — remaining binding (binding; 1 µM): 84%
Cc1c[nH]c2nccc(Oc3c(F)cc(Nc4cc(Cl)nc(N)n4)cc3F)c12 — remaining binding (cell-free assay, competition with immobilised ligand; 0.1 µM): 98%
